Key:
Format in all cases: functional
TK-10 = assay: Anticancer activity against human TK10 cells after 48 hrs by sulforhodamine B assay; conditions: TK-10, 48 h
How it was run: (§1)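 Tested in the NCI 60-human-tumour-cell-line screen. Compounds were applied at a minimum of five concentrations in 10-fold dilutions with 48 h exposure. Cell growth was estimated by sulforhodamine B protein staining. GI50 (log10 of molar concentration giving 50% growth inhibition) and TGI were read from the data sheets, dose-response curves and mean graphs. Some cell lines were screened twice.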

SK-OV-3 = assay: Anticancer activity against human SKOV3 cells after 48 hrs by sulforhodamine B assay; conditions: SK-OV-3, 48 h
How it was run: (§2)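 NCI 60-cell-line anticancer screen. Each compound is tested at a minimum of five concentrations in 10-fold dilutions with 48 h drug exposure. Cell viability/growth is estimated by sulforhodamine B protein staining. GI50 is the log10 molar concentration giving 50% growth inhibition, read from the dose-response curves and mean graphs of the NCI data screening report. TGI was taken from double screens.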

HT-29 = assay: Anticancer activity against human HT-29 cells after 48 hrs by sulforhodamine B assay; conditions: HT-29, 48 h; how it was run: as §2
CAKI-1 = assay: Anticancer activity against human Caki1 cells after 48 hrs by sulforhodamine B assay; conditions: CAKI-1, 48 h; how it was run: as §2
LOX IMVI = assay: Anticancer activity against human LOXIMVI cells after 48 hrs by sulforhodamine B assay; how it was run: as §2
A549 = assay: Anticancer activity against human A549 cells after 48 hrs by sulforhodamine B assay; conditions: A549, 48 h; how it was run: as §2
NCI/ADR-RES = assay: Anticancer activity against human NCI/ADR-RES cells after 48 hrs by sulforhodamine B assay; how it was run: as §2
T47D = assay: Anticancer activity against human T47D cells after 48 hrs by sulforhodamine B assay; how it was run: as §1
OVCAR-8 = assay: Anticancer activity against human OVCAR8 cells after 48 hrs by sulforhodamine B assay; conditions: OVCAR-8, 48 h; how it was run: as §2
OVCAR-4 = assay: Anticancer activity against human OVCAR4 cells after 48 hrs by sulforhodamine B assay; conditions: OVCAR-4, 48 h; how it was run: as §2
SK-MEL-2 = assay: Anticancer activity against human SK-MEL-2 cells after 48 hrs by sulforhodamine B assay; conditions: SK-MEL-2, 48 h; how it was run: as §2
K562 = assay: Anticancer activity against human K562 cells after 48 hrs by sulforhodamine B assay; conditions: K562, 48 h; how it was run: as §2
NCI-H522 = assay: Anticancer activity against human NCI-H522 cells after 48 hrs by sulforhodamine B assay; conditions: NCI-H522, 48 h; how it was run: as §2
BT-549 = assay: Anticancer activity against human BT549 cells after 48 hrs by sulforhodamine B assay; conditions: BT-549, 48 h; how it was run: as §2
CCRF-CEM = assay: Anticancer activity against human CCRF-CEM cells after 48 hrs by sulforhodamine B assay; how it was run: as §2
SF-268 = assay: Anticancer activity against human SF268 cells after 48 hrs by sulforhodamine B assay; conditions: SF-268, 48 h; how it was run: as §2
NCI-H460 = assay: Anticancer activity against human NCI-H460 cells after 48 hrs by sulforhodamine B assay; conditions: NCI-H460, 48 h; how it was run: as §2
MDA-N = assay: Anticancer activity against human MDA-N cells after 48 hrs by sulforhodamine B assay; how it was run: as §2
SR = assay: Anticancer activity against human SR cells after 48 hrs by sulforhodamine B assay; how it was run: as §1
U-251 = assay: Anticancer activity against human U251 cells after 48 hrs by sulforhodamine B assay; conditions: U-251, 48 h; how it was run: as §1
UACC-62 = assay: Anticancer activity against human UACC62 cells after 48 hrs by sulforhodamine B assay; conditions: UACC-62, 48 h; how it was run: as §1
A498 = assay: Anticancer activity against human A498 cells after 48 hrs by sulforhodamine B assay; conditions: A498, 48 h; how it was run: as §2
NCI-H322M = assay: Anticancer activity against human NCI-H322M cells after 48 hrs by sulforhodamine B assay; how it was run: as §2
HOP-92 = assay: Anticancer activity against human HOP92 cells after 48 hrs by sulforhodamine B assay; conditions: HOP-92, 48 h; how it was run: as §2
HL-60 = assay: Anticancer activity against human HL-60(TB) cells after 48 hrs by sulforhodamine B assay; conditions: HL-60, 48 h
How it was run: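 NCI 60-cell-line anticancer screen. Drugs tested at a minimum of five concentrations at 10-fold dilutions with 48 h exposure. Cell growth estimated by sulforhodamine B protein assay. GI50 is log10 of the molar concentration giving 50% growth inhibition, read from the screening data sheet, dose-response curves and mean graphs.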

SK-MEL-5 = assay: Anticancer activity against human SK-MEL-5 cells after 48 hrs by sulforhodamine B assay; conditions: SK-MEL-5, 48 h; how it was run: as §2
EKVX = assay: Anticancer activity against human EKVX cells after 48 hrs by sulforhodamine B assay; how it was run: as §2
MDA-MB-435 = assay: Anticancer activity against human MDA-MB-435 cells after 48 hrs by sulforhodamine B assay; conditions: MDA-MB-435, 48 h; how it was run: as §2
COLO 205 = assay: Anticancer activity against human COLO205 cells after 48 hrs by sulforhodamine B assay; conditions: COLO 205, 48 h; how it was run: as §2
ACHN = assay: Anticancer activity against human ACHN cells after 48 hrs by sulforhodamine B assay; how it was run: as §2
[1] = Anticancer activity against human Hs 578T cells after 48 hrs by sulforhodamine B assay; how it was run: as §2
786-0 = assay: Anticancer activity against human 786-0 cells after 48 hrs by sulforhodamine B assay; conditions: 786-0, 48 h; how it was run: as §2
HCT-15 = assay: Anticancer activity against human HCT15 cells after 48 hrs by sulforhodamine B assay; conditions: HCT-15, 48 h; how it was run: as §2
[2] = Anticancer activity against human […] cells after 48 hrs by sulforhodamine B assay; how it was run: as §2
NCI-H226 = assay: Anticancer activity against human NCI-H226 cells after 48 hrs by sulforhodamine B assay; conditions: NCI-H226, 48 h; how it was run: as §2
DU-145 = assay: Anticancer activity against human DU145 cells after 48 hrs by sulforhodamine B assay; conditions: DU-145, 48 h; how it was run: as §2
SNB-75 = assay: Anticancer activity against human SNB75 cells after 48 hrs by sulforhodamine B assay; conditions: SNB-75, 48 h; how it was run: as §1
UACC-257 = assay: Anticancer activity against human UACC257 cells after 48 hrs by sulforhodamine B assay; conditions: UACC-257, 48 h; how it was run: as §1
OVCAR-5 = assay: Anticancer activity against human OVCAR5 cells after 48 hrs by sulforhodamine B assay; conditions: OVCAR-5, 48 h; how it was run: as §2
SN12C = assay: Anticancer activity against human SN12C cells after 48 hrs by sulforhodamine B assay; how it was run: as §2
HOP-62 = assay: Anticancer activity against human HOP62 cells after 48 hrs by sulforhodamine B assay; conditions: HOP-62, 48 h; how it was run: as §2
MDA-MB-231 = assay: Anticancer activity against human MDA-MB-231 cells after 48 hrs by sulforhodamine B assay; conditions: MDA-MB-231, 48 h; how it was run: as §2
M14 = assay: Anticancer activity against human M14 cells after 48 hrs by sulforhodamine B assay; conditions: M14, 48 h; how it was run: as §2
HCC 2998 = assay: Anticancer activity against human HCC2998 cells after 48 hrs by sulforhodamine B assay; conditions: HCC 2998, 48 h; how it was run: as §2
HCT-116 = assay: Anticancer activity against human HCT116 cells after 48 hrs by sulforhodamine B assay; conditions: HCT-116, 48 h; how it was run: as §2
UO-31 = assay: Anticancer activity against human UO31 cells after 48 hrs by sulforhodamine B assay; conditions: UO-31, 48 h; how it was run: as §1
MOLT-4 = assay: Anticancer activity against human MOLT4 cells after 48 hrs by sulforhodamine B assay; conditions: MOLT-4, 48 h; how it was run: as §2
KM12 = assay: Anticancer activity against human KM12 cells after 48 hrs by sulforhodamine B assay; conditions: KM12, 48 h; how it was run: as §2
Malme-3M = assay: Anticancer activity against human MALME-3M cells after 48 hrs by sulforhodamine B assay; how it was run: as §2
SF-539 = assay: Anticancer activity against human SF539 cells after 48 hrs by sulforhodamine B assay; conditions: SF-539, 48 h; how it was run: as §2
RXF 393 = assay: Anticancer activity against human RXF393 cells after 48 hrs by sulforhodamine B assay; conditions: RXF 393, 48 h; how it was run: as §2
MCF7 = assay: Anticancer activity against human MCF7 cells after 48 hrs by sulforhodamine B assay; conditions: MCF7, 48 h; how it was run: as §2
NCI-H23 = assay: Anticancer activity against human NCI-H23 cells after 48 hrs by sulforhodamine B assay; conditions: NCI-H23, 48 h; how it was run: as §2
IGROV-1 = assay: Anticancer activity against human IGROV1 cells after 48 hrs by sulforhodamine B assay; conditions: IGROV-1, 48 h; how it was run: as §2
OVCAR-3 = assay: Anticancer activity against human OVCAR-3 cells after 48 hrs by sulforhodamine B assay; conditions: OVCAR-3, 48 h; how it was run: as §2
SF-295 = assay: Anticancer activity against human SF295 cells after 48 hrs by sulforhodamine B assay; conditions: SF-295, 48 h; how it was run: as §2
PC-3 = assay: Anticancer activity against human PC3 cells after 48 hrs by sulforhodamine B assay; conditions: PC-3, 48 h; how it was run: as §2
SW-620 = assay: Anticancer activity against human SW620 cells after 48 hrs by sulforhodamine B assay; conditions: SW-620, 48 h; how it was run: as §1
SK-MEL-28 = assay: Anticancer activity against human SK-MEL-28 cells after 48 hrs by sulforhodamine B assay; conditions: SK-MEL-28, 48 h; how it was run: as §2
SNB-19 = assay: Anticancer activity against human SNB19 cells after 48 hrs by sulforhodamine B assay; conditions: SNB-19, 48 h; how it was run: as §2

O=c1[nH]c(=O)n([C@H]2C[C@H](O)[C@@H](CO)O2)cc1F [FLOXURIDINE]
GI50 (TK-10): 5010 nM
GI50 (SK-OV-3): 2000 nM
GI50 (HT-29): 2510 nM
GI50 (CAKI-1): 31.6 nM
GI50 (LOX IMVI): 25.1 nM
GI50 (A549): 12.6 nM
GI50 (NCI/ADR-RES): 1260 nM
GI50 (T47D): 1260 nM
GI50 (OVCAR-8): 126 nM
GI50 (OVCAR-4): 10000 nM
GI50 (SK-MEL-2): 10000 nM
GI50 (K562): 794 nM
GI50 (NCI-H522): 2510 nM
GI50 (BT-549): 1000 nM
GI50 (CCRF-CEM): 6.31 nM
GI50 (SF-268): 12.6 nM
GI50 (NCI-H460): 2 nM
GI50 (MDA-N): 1260 nM
GI50 (SR): 12.6 nM
GI50 (U-251): 126 nM
GI50 (UACC-62): 39.8 nM
GI50 (A498): 1260 nM
GI50 (NCI-H322M): 501 nM
GI50 (HOP-92): 794 nM
GI50 (HL-60): 200 nM
GI50 (SK-MEL-5): 200 nM
GI50 (EKVX): 10000 nM
GI50 (MDA-MB-435): 3160 nM
GI50 (COLO 205): 1580 nM
GI50 (ACHN): 31.6 nM
GI50 [1]: 3980 nM
GI50 (786-0): 100 nM
GI50 (HCT-15): 2000 nM
GI50 [2]: 794 nM
GI50 (NCI-H226): 10000 nM
GI50 (DU-145): 251 nM
GI50 (SNB-75): 200 nM
GI50 (UACC-257): 3160 nM
GI50 (OVCAR-5): 6310 nM
GI50 (SN12C): 200 nM
GI50 (HOP-62): 25.1 nM
GI50 (MDA-MB-231): 3980 nM
GI50 (M14): 158 nM
GI50 (HCC 2998): 1 nM
GI50 (HCT-116): 126 nM
GI50 (UO-31): 126 nM
GI50 (MOLT-4): 39.8 nM
GI50 (KM12): 6310 nM
GI50 (Malme-3M): 7940 nM
GI50 (SF-539): 3.98 nM
GI50 (RXF 393): 3980 nM
GI50 (MCF7): 6.31 nM
GI50 (NCI-H23): 501 nM
GI50 (IGROV-1): 2510 nM
GI50 (OVCAR-3): 2510 nM
GI50 (SF-295): 39.8 nM
GI50 (PC-3): 316 nM
GI50 (SW-620): 10000 nM
GI50 (SK-MEL-28): 2000 nM
GI50 (SNB-19): 2000 nM

Reference: ChEMBL document CHEMBL1152599, “Synthesis and in vitro activities of new anticancer duplex drugs linking 2'-deoxy-5-fluorouridine (5-FdU) with 3'-C-ethynylcytidine (ECyd) via a phosphodiester bonding” (2009)
